The list is not random: actives were taken first. Their share in the collection is about 1.2%.
M1 PAM parental: nonselective calcium activators in parental CHO-K1 cells, primary screen, counter-screen for M1 PAM project, cell-based, Fluo-8 calcium fluorescence, full deck, 1536-well; ATP EC20; 0% at ATP EC20, 100% at ATP max; activation, % at 3 µM; actives 0.02% (n = 360,000); AID 602247, 2012;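 active means activation above the run cutoff, the mean activation of all test compounds plus 3 SD, cut at about 40% in these data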;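 further: peak over basal fluorescence ratio in a 140 s read after ATP addition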
CHO-K1 Ca antag: counter-screen for M1 antagonists: effect in parental CHO-K1 cells; ATP-induced calcium, Fluo-8 fluorescence; inhibition, % at 3 µM; actives 0.6% (n = 360,000);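 active means inhibition above a per-plate cutoff, the plate's mean sample inhibition plus 3 SD, cut at about 24% in these data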;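 further: 0% = DMSO plus EC80 ATP and 100% = DMSO alone without ATP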
TRPN1 ag: zebrafish TRPN1 channel agonists, primary screen, cell-based, HEK293, calcium fluorescence; HEK293 zebrafish TRPN1-YFP, Fluo-8 calcium fluorescence; 100% = response to 87 µM carbachol; activation, % at 3 µM; actives 0.18% (n = 220,000); AID 1424, 2008;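 active means activation above its plate's cutoff, the mean activation of test wells on that plate plus 3 SD, cut at about 19% in these data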;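 further: 0% = DMSO alone and 100% = 87 µM carbachol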
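Material: zebrafish TRPN1-YFP in HEK293 cells; Doses: single test compound dose, 3 µM nominal, 0.3% DMSO; Timing: dye loading 1 h at 37 °C, then 30 min room temperature; Technique: intracellular calcium fluorescence with Fluo-8; Benchmarks: high carbachol 87 µM, low DMSO alone.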
TRPML3 ag: human TRPML3 channel agonists, primary screen, cell-based, HEK293 TRPML3-YFP, Fluo-8 calcium fluorescence, 3 µM | 100% = the carbachol control signal | activation, % at 3 µM | actives 0.29% (n = 220,000);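 active means activation above its plate's cutoff, the mean activation of the plate's test wells plus 3 SD, cut at about 12% in these data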;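 further: 0% = DMSO only wells and 100% = carbachol wells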
Target sequence (Q8TDD5 whole entry, looked up): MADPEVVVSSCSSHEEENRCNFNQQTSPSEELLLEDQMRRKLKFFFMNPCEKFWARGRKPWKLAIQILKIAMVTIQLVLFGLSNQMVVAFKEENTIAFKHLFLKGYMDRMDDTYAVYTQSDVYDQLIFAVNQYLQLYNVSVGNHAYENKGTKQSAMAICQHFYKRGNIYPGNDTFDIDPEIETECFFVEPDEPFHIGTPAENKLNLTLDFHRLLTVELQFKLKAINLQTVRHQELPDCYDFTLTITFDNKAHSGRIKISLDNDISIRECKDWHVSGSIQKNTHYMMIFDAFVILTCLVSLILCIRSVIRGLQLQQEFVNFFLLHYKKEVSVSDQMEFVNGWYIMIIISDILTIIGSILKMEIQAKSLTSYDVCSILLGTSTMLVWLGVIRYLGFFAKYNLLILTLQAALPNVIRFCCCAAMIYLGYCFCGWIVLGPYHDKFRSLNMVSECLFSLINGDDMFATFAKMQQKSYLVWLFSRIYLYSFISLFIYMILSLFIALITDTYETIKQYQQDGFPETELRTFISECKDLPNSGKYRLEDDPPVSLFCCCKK
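Test system: HEK293 cells stably carrying human TRPML3-YFP; Doses: single dose, 3 µM final nominal compound, 0.3% DMSO final; Schedule: dye loading 1 h 37 °C then 30 min ambient, 125 s read; Technique: Fluo-8 calcium fluorescence; Benchmarks: high control carbachol 87 µM, low control DMSO.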
CHO-K1 Ca ag: counter-screen for M1 agonists: effect in parental CHO-K1 cells | Fluo-8 calcium fluorescence; scaled to maximal ATP response, vehicle zero | activation, % at 3 µM | actives 0.48% (n = 360,000); in the data active means activation above about 15%;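 further: untransfected CHO-K1 host cells lacking M1 receptor as counterscreen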
Starred values were filed as active, the others as inactive; . = no result given.

SMILES | M1 PAM parental | CHO-K1 Ca antag | TRPN1 ag | TRPML3 ag | CHO-K1 Ca ag
C/C(=N\Nc1nc2ccccc2s1)c1cccs1 | 26.9 | -11.0 | 0.0 | 1.1 | 2.2
O=C(NCCc1ccccc1C(F)(F)F)c1cc(COc2ccccc2)on1 | 6.7 | -5.7 | . | . | 0.8
S=C(Nc1ccc(Cl)c(Cl)c1)NC1CCCCC1 | 1.6 | 12.7 | 17.5 | 11.4 | 22.8*
S=C(NCCc1ccccn1)Nc1ccccc1Cl | -15.7 | 27.0* | -0.2 | 0.3 | -0.1
CC(=O)c1ccc(N2CCN(c3ccccc3O)CC2)c([N+](=O)[O-])c1 | -6.9 | 13.6 | . | . | 19.0*
O=C1O[C@@H](c2ccccc2)C[C@@H](O)C(=O)CCCCc2ccccc21 | -1.3 | -6.0 | . | . | 0.7
CC(C(=O)Nc1cccnc1)c1ccc([N+](=O)[O-])cc1 (centres undefined) | 5.8 | 7.3 | 2.4 | 2.4 | 0.4
COCCNC(=O)C1(C)CCCN(C(=O)c2cc(F)ccc2C)C1 (centres undefined) | 6.7 | -11.4 | . | . | 0.5
CCOc1ccc(NC(=O)c2ccc(NC(=O)c3ccccc3Br)cc2)cc1 | -15.8 | 30.3* | . | . | 7.0
CCOC(=O)C1=CCN(S(=O)(=O)c2ccc(C)cc2)C1c1cccc(C)c1 (centres undefined) | 16.3 | 4.5 | . | . | 0.3
CC(Oc1ccc(Cl)cc1)C(=O)Nc1ccccc1N1CCOCC1 (centres undefined) | 15.7 | -10.3 | . | . | -0.6
CN(C)C(=O)c1ccc(SC(=S)NCc2ccccc2)cc1 | 16.6 | -6.1 | . | . | 2.0
Nc1ccc2c3c(cccc13)CC2 | 13.6 | 11.8 | 41.7* | 19.9* | 14.3
CN(CC(=O)Nc1ccccc1Cl)C(=O)c1cccc(S(=O)(=O)N2CCN(c3ccc(F)cc3)CC2)c1 | -15.0 | 22.1 | . | . | 5.2
O=C(COc1ccc(Nc2ccccc2)cc1)Nc1ccncc1 | -17.9 | 9.2 | . | . | 15.1*
CC(=O)NC(c1ccc(F)c(F)c1)c1nc(-c2cnn(C)c2)cs1 (centres undefined) | 1.1 | 8.7 | . | . | 0.3
S=C(NCCc1ccccc1)Nc1ccccc1Cl | 8.3 | -3.5 | 0.6 | 0.3 | -0.3
COc1ccc(C(C)=O)cc1CN1C(=O)C(C)ON=C1c1cccc(C(F)(F)F)c1 (centres undefined) | 1.8 | -11.4 | . | . | 0.6
CN(Cc1ccccc1)Cc1cc(=O)oc2ccc3ccccc3c12 | 2.3 | -22.1 | . | . | -0.1
O=C(COC(=O)C1CCN(S(=O)(=O)c2ccc3c(c2)OCCO3)CC1)Nc1ccc(C(F)(F)F)cc1 | -15.6 | 24.4* | 0.8 | 1.1 | 1.6
Cc1ccc(OCC(=O)Nc2ccc(N3CCN(C(=O)c4ccco4)CC3)cc2)cc1C | -9.6 | 9.8 | 3.7 | 1.4 | 15.5*
Cc1cc(/C=C(\C#N)c2nc3ccccc3[nH]2)c(C)n1C | 25.1 | -3.5 | 0.1 | 0.9 | 7.5
c1ccc(Nc2ccc3c4c(cccc24)CC3)cc1 | 8.1 | 39.9* | -0.7 | 0.0 | 39.8*
COc1ccc(NS(=O)(=O)c2ccc(-c3coc(C)n3)cc2)cc1 | 9.0 | -11.2 | . | . | 6.2
CN(Cc1ccc(Cl)cc1)C(CCc1ccccc1)C(=O)NC1CCCCC1 (centres undefined) | -8.4 | 4.1 | . | . | -0.2
SMILES | M1 PAM parental | CHO-K1 Ca antag | TRPN1 ag | TRPML3 ag | CHO-K1 Ca ag
S=C(NCCc1ccncc1)Nc1cccc2ccccc12 | -17.9 | 26.6* | -0.5 | 0.7 | -0.1
CC1(C(=O)NS(=O)(=O)c2ccccc2OC(F)(F)F)CCN1C(=O)Cc1ccccc1 (centres undefined) | 16.8 | -9.9 | . | . | 0.0
O=c1ccc2c(-c3ccccc3)c3ccc(O)cc3oc-2c1 | -11.4 | 93.0* | . | . | 532.9*
COc1ccc(NC(=O)c2cc3c(s2)CCC(C)C3)cc1S(=O)(=O)N1CCOCC1 (centres undefined) | -11.6 | 25.5* | 4.6 | 1.2 | 3.8
CC(C)Nc1nc(Nc2ccc(Cl)cc2F)c2sccc2n1 | -9.7 | 4.0 | . | . | 0.8
COCCN1CCC(CNCc2cn(-c3cc(C)ccc3C)nc2-c2ccccc2)C1 (centres undefined) | -1.9 | 26.1* | 2.1 | 1.0 | -0.4
CC1CN(C(=O)c2ccc(NS(=O)(=O)c3ccc(C(C)(C)C)cc3)cc2)CC(C)O1 (centres undefined) | -14.3 | -0.5 | . | . | 25.1*
CC(C)c1ccc(-n2c(-c3ccccc3)c[n+]3c2CCc2ccccc2-3)cc1 | 1.2 | 32.1* | 2.7 | 0.4 | 11.0
C#CCN(C[C@@H]1[C@@H](OC(=O)NCc2ccco2)[C@@H](OC(=O)NCc2ccco2)CN(C(=O)OC(C)C)N1C(=O)OC(C)C)S(=O)(=O)c1ccc(C)cc1 | -5.0 | 19.5 | . | . | 0.4
COc1ccc(NC(=O)c2c(F)c(F)c(F)c(F)c2F)cc1Cl | -5.6 | 31.9* | -0.1 | 0.8 | 1.9
C[C@@]12C(=O)N(c3ccc(F)cc3)C(=O)N1[C@@H]1c3ccccc3OC[C@@H]1[C@H]2c1ccccc1 | -12.7 | -3.1 | . | . | 0.0
C[C@H]1CN([C@@H](C)CO)S(=O)(=O)c2ccc(C#Cc3cccnc3)cc2O[C@@H]1CN(C)C(=O)Nc1ccc2c(c1)OCO2 | 19.0 | -8.3 | . | . | 0.2
CCCCOc1ccccc1NC(=O)c1scc2c1OCCO2 | 52.8* | -24.5 | -0.4 | 0.5 | 2.3
CCCC1C2C(=O)N(c3ccc(OC)cc3)C(=O)C2ON1c1ccccc1 (centres undefined) | -3.5 | 0.8 | 0.1 | 0.7 | 0.1
COC(=O)c1ccc(CSc2nnc(NC(=O)C3CCCO3)s2)cc1 (centres undefined) | 13.1 | -11.2 | 0.1 | 0.6 | 1.2
CN1CCN(c2ccc(-c3cccc4nccn34)cn2)CC1 | 26.1 | -16.4 | . | . | 2.5
C=CCNC(=O)c1ccccc1Cl | 11.1 | -2.8 | 2.7 | 0.9 | 18.8*
CCN1/C(=C\C=C2\C(=O)N(C)C(=S)N2C)Sc2ccccc21 | 14.3 | -1.3 | -0.6 | 0.8 | 0.3
CC(=O)Oc1ccc(C(=O)Cc2ccccn2)c(O)c1 | -10.6 | 24.2* | 0.6 | 1.5 | -0.6
COc1ccccc1Cn1c(C)c(C(=O)NCc2ccc(C#N)cc2)sc1=O | 19.3 | -4.2 | . | . | 28.4*
N#CC1=C(N)OC2=C(C(=O)CCC2)C1c1cc2c(cc1Cl)OCO2 (centres undefined) | -24.1 | 23.7* | . | . | 0.3
CCOc1ccc(NC(=O)c2ccccc2O)cc1 | 5.4 | 0.6 | 2.5 | 1.2 | 0.1
Nc1cccc2c(O)cccc12 | 12.7 | -5.4 | . | . | -0.2
NC(c1ccccc1)c1csc(Nc2ccc(C(=O)c3ccccc3)cc2)n1 (centres undefined) | 6.7 | 2.3 | . | . | 2.1
COC(=O)c1sccc1NC(=O)Nc1ccc(Cl)c(Cl)c1 | -6.8 | 28.5* | 2.8 | 0.3 | 1.2
Cc1ccc(S(=O)(=O)N(C)c2cc(S(=O)(=O)N3CCOCC3)c(C)cc2C)cc1 | 16.0 | -11.2 | . | . | 5.5
COc1ccc(CNC[C@@H](CCCCN(C)Cc2ccc(OC)cc2)N2C[C@H](c3ccccc3)N(CCc3ccc(Cl)c(Cl)c3)C(=O)C2=O)cc1 | 4.1 | -3.2 | 1.0 | 0.6 | 30.0*
COc1ccc2c(COC(=O)CNS(=O)(=O)c3ccc(C)c(C)c3)cc(=O)oc2c1 | 3.7 | -16.9 | . | . | 1.4

Source: PubChem
